PRMT1 inh: PRMT1 methyltransferase inhibitors, primary screen, biochemical, fluorescence polarization; inhibition, % at 2.79 µM; recombinant PRMT1, activity-based probe fluorescence polarization; Protein arginine N-methyltransferase 1 (Homo sapiens), Q99873; 370,000 compounds, 1.3% hits;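 active = inhibition above about 21% made by adding two undisclosed values, limit read from the data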
Target sequence (Q99873 whole entry, looked up): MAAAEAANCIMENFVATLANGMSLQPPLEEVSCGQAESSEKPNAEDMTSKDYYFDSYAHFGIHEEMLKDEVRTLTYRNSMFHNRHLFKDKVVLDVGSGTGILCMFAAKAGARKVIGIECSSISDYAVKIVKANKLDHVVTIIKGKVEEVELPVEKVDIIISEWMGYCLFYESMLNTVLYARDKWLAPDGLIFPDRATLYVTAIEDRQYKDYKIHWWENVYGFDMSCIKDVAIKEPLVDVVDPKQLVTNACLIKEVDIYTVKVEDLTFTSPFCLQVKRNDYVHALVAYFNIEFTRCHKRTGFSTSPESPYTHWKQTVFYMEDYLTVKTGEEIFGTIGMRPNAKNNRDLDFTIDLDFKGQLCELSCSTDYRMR
HTRA1 inhibitor: HTRA1 serine protease inhibitors, primary screen, biochemical, fluorescence polarization, HTS; inhibition, % at 5.96 µM; recombinant HTRA1, FP-rhodamine activity-based probe; 340,000 compounds, 0.5% hits; Q92743; in the data active = inhibition above about 36%;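 also: 0% = enzyme with DMSO and 100% = wells lacking enzyme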
mABHD4 FP: ABHD4 inhibitors, primary screen, biochemical, fluorescence polarization, mouse; AID 720543, 2013; inhibition, % at 8.92 µM; 370,000 compounds, 0.54% hits; (Lyso)-N-acylphosphatidylethanolamine lipase (Mus musculus), Q8VD66; purified mABHD4, FP-Rh probe fluorescence polarization;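 active = inhibition exceeding the mean over every tested compound plus 3 SD, cut at about 30% in these data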;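 also: 0% = plate median of compound wells and 100% = S159A mutant with DMSO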
Target sequence (Q8VD66 whole entry, looked up): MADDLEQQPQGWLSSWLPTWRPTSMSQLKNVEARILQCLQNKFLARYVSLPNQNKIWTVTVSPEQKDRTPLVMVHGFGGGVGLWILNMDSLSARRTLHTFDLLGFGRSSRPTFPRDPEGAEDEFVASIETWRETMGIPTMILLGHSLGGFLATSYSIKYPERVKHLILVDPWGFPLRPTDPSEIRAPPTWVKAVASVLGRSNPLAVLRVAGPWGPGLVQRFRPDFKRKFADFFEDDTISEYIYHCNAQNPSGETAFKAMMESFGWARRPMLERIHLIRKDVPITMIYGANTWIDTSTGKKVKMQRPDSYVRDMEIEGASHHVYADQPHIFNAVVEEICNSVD
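Material: mouse ABHD4 enzyme, wild type; Benchmarks: S159A mutant high control, sample median low control; Buffer or medium: HEPES pH 7.0, NaCl, Pluronic buffer; Signal: fluorescence polarization; Read-out: percent inhibition of probe binding, normalized to plate controls; Timing: pre-incubation 45 min, probe exposure 60 min, at 25 °C; Dosing: 8.92 µM, single dose.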
SIAE inh: human SIAE inhibitors, primary screen, biochemical, fluorescence polarization, FP-Rh probe, 1536-well HTS. Sialate O-acetylesterase (Homo sapiens), Q9HAT2. SIAE FP-Rh probe binding. inhibition, % at 9.66 µM. 370,000 compounds, 0.69% hits;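 active = inhibition above a cutoff: mean of compounds within the control limits plus 3 SD of those, cut at about 17% in these data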;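 also: 0% = plate median of compound wells and 100% = probe without SIAE protein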
TCR CD3 inh: inhibitors of human TCR-CD3 interaction, primary screen, biochemical, fluorescence, TAMRA-labeled TCR probe; T-cell receptor (TCR); inhibition, % at 9.4 µM; 360,000 compounds, 0.37% hits;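 also: recombinant mutant TCR 2C K166C tagged with TAMRA read by polarization; 0% = receptor in buffer alone and 100% = receptor with positive control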
BSA probe FL: compounds interfering with TAMRA-BSA probe, counter-screen for TCR-CD3 interaction inhibitor project, biochemical, fluorescence, TAMRA-labeled BSA | shares compounds with TCR CD3 inh | TAMRA-labeled BSA probe fluorescence counterscreen | inhibition, % at 9.4 µM | 1,200 compounds, 10% hits | AID 652035, 2013; in the data active = inhibition above about 23%;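 also: 0% = buffer low control and 100% = reference high control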
TCR-CD3 inh conf: TCR-CD3 interaction inhibitors, retest, confirmation, biochemical, fluorescence, TAMRA-labeled TCR probe; shares compounds with TCR CD3 inh; TAMRA-labeled TCR probe fluorescence binding assay; inhibition, % at 9.4 µM; 1,200 compounds, 48% hits; AID 652036, 2013
* marks the source's active call; other numbers are inactive results; · = no result given. Most compounds without a hit are left out; they make up all but 2.6% or so of the library. Rule as the data show it, unless noted: active = inhibition above about 19%; inactive = the rest.

SMILES	PRMT1 inh	HTRA1 inhibitor	mABHD4 FP	SIAE inh	TCR CD3 inh	BSA probe FL	TCR-CD3 inh conf
CC(=O)c1ccc(NC(=O)c2sc3nc(N4CCOCC4)c4c(c3c2N)CCCC4)cc1	20.2	-3.1	-3.3	-0.1	7.8	·	·
O=C(N/N=C/C(Br)=C\c1ccccc1)c1ccco1	0.6	·	-5.0	-1.6	169.8*	-0.1	4.0
COc1ccc(C(=O)N2CCN=C2SC)cc1OC	1.1	1.6	5.4	12.1	-0.5	·	·
O=c1cc(-c2ccc(O)cc2)oc2cc(O)c(C3OC(CO)C(O)C(O)C3O)c(O)c12 (stereo unspecified)	-1.0	4.5	3.2	7.8	27.5*	-4.8	19.6*
O=c1c2ccccc2nc(COc2ccccc2)n1/N=C/c1ccc(O)cc1O	5.2	12.9	11.7	4.2	21.4*	-8.8	21.4*
C#CCn1c(=NC(=O)c2ccc(S(=O)(=O)N3CCCc4ccccc43)cc2)sc2cc(S(N)(=O)=O)ccc21	1.0	-127.9	-109.3	-129.5	20.9*	19.1	23.3*
Cc1cc([N+](=O)[O-])cc(/C=N/n2c(C)nc3ccccc3c2=O)c1O	-4.1	6.0	0.7	10.5	45.3*	-14.7	45.1*
C[C@H]1[C@H](c2ccccc2)Oc2cccc(NCCc3ccccc3)c2S(=O)(=O)N1Cc1cccc(Cl)c1	0.5	·	-8.9	0.2	5.7	·	·
O=S(=O)(Nc1cccc2ncccc12)c1cccc(C(F)(F)F)c1	1.4	-4.2	-41.6	0.8	20.4*	3.1	8.4
C[C@H]1CN([C@@H](C)CO)C(=O)c2cc(NC(=O)NC3CCCCC3)ccc2O[C@H]1CN(C)C(=O)Nc1ccc(C(F)(F)F)cc1	-2.3	-18.1	-15.1	-4.8	1.9	·	·
COc1cccc(C(=O)NCc2ccc3c(c2)cc(C)n3C)c1	-1.2	13.1	9.5	3.2	6.0	·	·
COc1ccc(S(=O)(=O)N(C)C[C@H]2Oc3ccc(NC(=O)Nc4ccc(C(F)(F)F)cc4)cc3C(=O)N([C@H](C)CO)C[C@@H]2C)cc1	-0.5	-113.2	-108.6	-200.6	34.3*	23.7*	47.4*
Cc1cc(C)c(-n2c(SCC(=O)N3CCOCC3)n[nH]c2=O)c(C)c1	2.6	1.9	-4.3	4.8	10.7	·	·
CC(=O)c1nc(N2C(=O)CC(Cc3ccc(C)cc3)C2=O)sc1C (stereo unspecified)	3.0	-3.5	-3.4	-3.0	55.6*	-2.3	3.6
O=C(Nc1ccc2c(c1)OCO2)OC1CC2CC1[C@H]1CCCCN1[C@H]2Cc1ccccc1 (stereo partly specified)	-3.2	·	-7.1	0.8	·	·	·
CC(=O)NNC(=O)c1sc(=S)n2c1[nH]c(=O)c1sccc12	-0.1	11.9	19.5	-9.2	29.0*	-2.2	8.6
COc1ccc(Br)cc1C1CC(=O)N2CN(C)CSC2=C1C#N (stereo unspecified)	17.4	4.6	1.1	-5.1	0.5	·	·
O=C(CC1CCCC1)NNC(=O)c1ccccc1O	-1.1	8.9	4.9	-1.2	29.2*	-15.0	23.4*
CCOC(=O)N1CCN(C(=O)c2noc3c2COc2ccccc2-3)CC1	0.1	1.4	9.2	1.6	-5.0	·	·
Cc1cccc(N2C(=O)c3cccc4cccc(c34)C2=O)c1	4.0	-6.8	-5.8	-7.7	-1.8	·	·
Nc1ccc2c(c1)C(=O)c1ccccc1-2	0.7	5.3	13.8	3.5	8.9	·	·
COc1ccc(-c2cc(=O)c3cccc(CC(=O)O)c3o2)cc1	0.6	·	3.8	-2.2	9.5	·	·
Nc1ccc([N+](=O)[O-])cc1C(=O)NNC(=O)c1ccco1	4.7	-4.7	-2.9	6.1	27.4*	-10.9	32.2*
O=C(NNC(=S)NC(=O)c1cccc([N+](=O)[O-])c1)c1ccc(O)cc1	1.5	12.9	9.9	-0.8	20.1*	-1.7	33.5*
COc1cccc(NC(=O)CN(C)C(=O)/C=C/c2cn(-c3ccccc3)nc2-c2ccc(C)cc2)c1	1.5	-113.6	-94.8	-121.6	36.1*	32.3*	62.9*
SMILES	PRMT1 inh	HTRA1 inhibitor	mABHD4 FP	SIAE inh	TCR CD3 inh	BSA probe FL	TCR-CD3 inh conf
O=C(c1nc2ccc(Cl)cn2c1CN1CCC(CO)CC1)N1CCc2ccccc2C1	2.3	-2.9	1.3	2.4	-1.5	·	·
COC(=O)CC1(C(=O)OC)Nc2cc(Cl)c(Cl)cc2S(=O)(=O)N1O (stereo unspecified)	-5.2	0.0	-2.0	-15.5	38.2*	-0.4	28.9*
COc1ccc(C(=O)NCC(c2ccc3c(c2)OCO3)N2CCN(c3ccc(OC)cc3)CC2)cc1 (stereo unspecified)	5.8	-0.9	1.1	10.1	23.6*	5.7	4.7
COC(=O)c1cc(C(=O)OCC(=O)N2CCCCC2)cc([N+](=O)[O-])c1	1.6	-1.4	2.8	3.8	-1.6	·	·
C[C@@H]1CN([C@@H](C)CO)C(=O)CCCn2cc(nn2)CO[C@H]1CN(C)C(=O)Nc1ccccc1	-3.3	·	-0.5	5.8	-3.3	·	·
c1ccc(-c2cc(NCCN3CCCCC3)c3ccccc3n2)cc1	-2.6	-7.7	3.1	-5.2	3.6	·	·
O=C(Nc1cccc(Cl)c1)c1ccc(S(=O)(=O)NCC2CCCO2)cc1 (stereo unspecified)	2.1	-13.8	-2.3	-7.9	7.7	·	·
Cc1cccc(C(=O)NNC(=O)c2c(-c3ccccc3Cl)noc2C)c1O	3.8	0.2	2.5	0.6	28.9*	-1.4	16.4
O=C(O)c1ccc(N/N=C/c2c[nH]c3ccccc23)cc1	4.8	8.5	7.2	2.7	-2.9	·	·
O=C(COC(=O)c1cc(-c2cccs2)nn1-c1ccccc1)Nc1cccc([N+](=O)[O-])c1	-2.4	2.7	-6.3	-2.7	26.0*	2.8	0.8
O=C(CCNC(=O)c1ccccc1Cl)NNC(=O)c1ccccc1O	1.2	0.1	-1.1	1.6	23.5*	-16.3	18.3
CN1C(=O)[C@@]2(O[C@H]3c4ccccc4C=CN3C3=C2C(=O)CCC3)c2ccccc21	-5.5	·	0.3	6.2	0.3	·	·
CCC[C@@H](CN1CCC[C@H]1CN1C(N)=NC[C@@H]1Cc1ccccc1)N1C[C@@H]([C@H](C)CC)N(CCc2ccc(Cl)c(Cl)c2)C1=N	·	4.4	·	·	·	·	·
CSc1ccc(C2C(C#N)=C(N)Oc3c2ccc(=O)c2c(C)oc(C)c32)cc1 (stereo unspecified)	7.0	36.0	18.8	5.9	1.5	·	·
O=C(CCCn1c(SCC(=O)NC2CCCCC2)nc2ccccc2c1=O)NCC1CCCO1 (stereo unspecified)	0.8	6.8	4.9	-10.2	0.1	·	·
O=C(NNC(=S)NC(=O)c1cccc([N+](=O)[O-])c1)c1ccc(Br)cc1	-0.5	4.8	2.2	2.3	19.9*	-7.4	17.4
CCOC(=O)c1[nH]c2ccc(C)cc2c1NC(=O)CN1CCCCC1	0.4	-1.2	0.6	2.2	-2.1	·	·
O=S(=O)(c1cc(O)ccc1O)c1cccc2c(S(=O)(=O)c3cc(O)ccc3O)cccc12	11.8	5.4	-10.1	-2.7	24.7*	-8.8	12.2

High-throughput results (PubChem)
